ChEMBL document CHEMBL4270554, “Discovery of the cancer cell selective dual acting anti-cancer agent (Z)-2-(1H-indol-3-yl)-3-(isoquinolin-5-yl)acrylonitrile (A131)” (Eur J Med Chem, 2018)

Experiments:
[1] = Antiproliferative activity against human IMR90 cells after 72 hrs by MTT assay; assay type: cell-based; details: IMR-90 cells
Outline: (§1)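 Cells cultured at 37 °C, 5% CO₂ in medium with 10% FBS and penicillin/streptomycin, used within 12-20 passages. Seeded at 2.5×10^3 cells/well for 24 h, then compound added from DMSO stocks at 200-fold final concentration (final DMSO 0.5% v/v). After 72 h, 0.5 mg/mL MTT for 3 h, formazan dissolved in DMSO, A570 read. IC50 from sigmoidal fit; three independent determinations.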

[2] = tested on: BJ; test: Antiproliferative activity against human BJ cells assessed as reduction in cell viability at 5 uM incubated for 2 days followed by compound washout measured after 11 days by cell counting method; assay type: cell-based; details: 48 h
Outline: (§2)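 Normal BJ fibroblasts synchronized in G1 by 2-day serum starvation (0.1% FBS), released into 10% FBS medium and exposed to 5 μM for 2, 4 or 11 days. After 2 or 4 days drug removed and growth continued in fresh medium up to 11 days. Total cell numbers by automated counter; mean ± S.D., n>6.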

[3] = tested on: SNU-449; test: Antiproliferative activity against human SNU449 cells after 72 hrs by MTT assay; assay type: functional; details: SNU-449, 72 h; outline: as §1
[4] = tested on: HeLa; test: Inhibition of colony formation in human HeLa cells at 0.6 uM after 7 days by plate colony counting method relative to control; assay type: functional; details: 168 h
Outline: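 Anchorage-independent growth: HeLa cells (1×10^4 per well) in 0.4% soft agar layered over 1% agar. Compound added at final 0.15, 0.3, 0.6, 1.25, 2.5 and 5 μM. HeLa colonies counted.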

[5] = tested on: HeLa; test: Induction of autophagy in human HeLa cells assessed as increase in LC3-2 to LC3-1 ratio at 0.625 uM after 6 hrs by immunoblot analysis relative to control; assay type: functional
Outline: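 HeLa cells were exposed for 6 h to the compound at 0.625, 1.25, 2.5, 5 or 10 µM, or to DMSO. Cells were lysed in 1% Triton buffer (pH 8.0) with protease and phosphatase inhibitors. Lysates were resolved by 14% SDS-PAGE and immunoblotted for LC3, with β-actin probed. The LC3-II/LC3-I band-intensity ratio was expressed relative to the DMSO control.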

[6] = tested on: MCF7; test: Antiproliferative activity against human MCF7 cells after 72 hrs by MTT assay; assay type: functional; details: MCF7, 72 h; outline: as §1
[7] = Antiproliferative activity against human SNU1750 cells after 72 hrs by MTT assay; assay type: functional; outline: as §1
[8] = Antiproliferative activity against human NCC24 cells after 72 hrs by MTT assay; assay type: functional; outline: as §1
[9] = tested on: BJ; test: Cell cycle arrest in human BJ cells assessed as accumulation at sub-G1 phase at 5 uM after 48 hrs; assay type: cell-based
Outline: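 Isogenic normal and fully transformed BJ fibroblasts (hTert, small t, shRNAs to p53 and pRb, H-RasV12-ER) exposed to 5 μM for 48 h. Percentage of cells in sub-G1 phase determined as a cell death measure.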

[10] = Antiproliferative activity against human hTERT-RPE1 cells after 72 hrs by MTT assay; assay type: cell-based, TERT-RPE1; outline: as §1
[11] = tested on: Salmonella typhimurium; test: Genotoxicity in Salmonella typhimurium TA100 after 48 hrs in presence of S9 mix by Ames test; assay type: toxicity, organism-based; details: salmonella enterica subsp. enterica serovar typhimurium
[12] = tested on: hTERT-BJ; test: Induction of autophagy in human hTERT-BJ cells transformed with hTert, small t, shRNAs against p53 and pRb and H-RasV12-ER assessed as increase in LC3-2 to LC3-1 ratio at 5 uM after 24 hrs by immunoblot analysis relative to control; assay type: functional
Outline: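 Fully transformed BJ fibroblasts (hTert, small t, shRNAs to p53 and pRb, H-RasV12-ER) grown at 37 °C, 5% CO2 in 10% FBS medium; treated 24 h at 5 μM. Triton lysis, 14% SDS-PAGE, LC3 immunoblot; LC3-II/LC3-I band ratio relative to DMSO-treated control, under 2-fold induction deemed insignificant.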

[13] = tested on: Mus musculus; test: Toxicity in BALB/c athymic nu/nu mouse xenografted with human HCT15 cells assessed as effect on body weight at 20 mg/kg, ip bid administered 12 days; assay type: organism-based; details: in vivo, 288 h
Outline: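 Female BALB/c nu/nu mice aged 5–7 weeks, implanted subcutaneously in the flank with 5×10^6 HCT15 cells. At mean tumour 100–300 mm³, randomised into groups of 6. Given 20 mg/kg ip twice daily for 12 days, vehicle 10% DMSO/50% PEG400 in water pH 5.0.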

[14] = Antiproliferative activity against human SNU620 cells after 72 hrs by MTT assay; assay type: functional; details: SNU620, 72 h; outline: as §1
[15] = Antiproliferative activity against human HEp-3 cells after 72 hrs by MTT assay; assay type: functional; outline: as §1
[16] = Selectivity index, ratio of IC50 for human BJ cells to IC50 for human BJ cells transformed with hTert, small t, shRNAs against p53 and pRb and H-RasV12-ER; assay type: functional
Outline: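 Normal BJ fibroblasts and transformed BJ fibroblasts were grown at 37 °C in 5% CO₂ with 10% FBS, seeded at 2.5×10^3 cells/well for 24 h, then treated for 72 h at 0.5% v/v final DMSO. MTT at 0.5 mg/mL was added for 3 h, formazan was dissolved in DMSO and absorbance read at 570 nm. IC50 came from sigmoidal fits of three independent determinations. The index is normal-cell IC50 over transformed-cell IC50.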

[17] = tested on: BJ; test: Induction of apoptosis in human BJ cells assessed as activation of caspase-3/7 up to 5 uM after 48 hrs by caspase-Glo 3/7 luminescent assay; assay type: cell-based
Outline: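 Normal and transformed BJ cells treated 48 h across a concentration series. Caspase-3/7 activity by Caspase-Glo 3/7 luminescence, normalized to viable cell number from MTT. Mean ± S.D., n=3; two-tailed unpaired t tests.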

[18] = tested on: HGC-27; test: Antiproliferative activity against human HGC27 cells after 72 hrs by MTT assay; assay type: functional; details: HGC-27, 72 h; outline: as §1
[19] = Antiproliferative activity against human NCC19 cells after 72 hrs by MTT assay; assay type: functional; outline: as §1
[20] = Antiproliferative activity against human SNU216 cells after 72 hrs by MTT assay; assay type: functional; details: SNU-216, 72 h; outline: as §1
[21] = tested on: BJ; test: Antiproliferative activity against human BJ cells assessed as reduction in cell viability at 5 uM incubated for 4 days followed by compound washout measured after 11 days by cell counting method; assay type: cell-based; details: 96 h; outline: as §2
[22] = Intrinsic clearance in pooled female rat liver microsomes assessed per mg protein at 3 uM preincubated for 5 mins followed by NADPH addition measured after 45 mins by LC-MS/MS method; assay type: ADME, microsome; details: read-out: CLH
Outline: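 Pooled female or male rat liver microsomes (0.3 mg protein/mL) with substrate at final 3 μM in 0.1 M phosphate pH 7.4. Pre-incubated 5 min at 37 °C, then started with NADPH (final 1 mM). Sampled at 0–45 min in triplicate, quenched with cold acetonitrile plus internal standard. Parent measured by LC-MS/MS. Midazolam as positive control; no-NADPH negative control.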

**Q.** Which results are given for `N#C/C(=C\c1cccc2cnccc12)c1c[nH]c2ccccc12`?
**A.** GI50 at 72 h [1]: 5800 nM; Activity [2]: Non-Toxic; GI50 [3]: 2300 nM; inhibition at 0.6 µM [4]: 50%; fold change (FC) [5]: 1; GI50 [6]: 1200 nM; GI50 [7]: 700 nM; GI50 [8]: 1200 nM; Activity [9]: Non-Toxic; GI50 at 72 h [10]: 5200 nM; Activity [11]: Non-Toxic; fold change (FC) [12]: 5; Activity [13]: Non-Toxic; GI50 [14]: 1000 nM; GI50 [15]: 3700 nM; Ratio IC50 [16]: 8.5; Activity [17]: Non-Toxic; GI50 [18]: 1200 nM; GI50 [19]: 4600 nM; GI50 [20]: 1900 nM; Activity [21]: Non-Toxic; microsomal CLint at 3 µM [22]: 59 µL/min/mg
